Here are results for 21 compounds from ChEMBL document CHEMBL2424550, “Discovery of cyclic sulfoxide hydroxyethylamines as potent and selective β-site APP-cleaving enzyme 1 (BACE1) inhibitors: structure based design and in vivo reduction of amyloid β-peptides” (Bioorg Med Chem Lett, 2013).

Structures are written as SMILES.

Data set [1] can be described thus: Dissociation constant, pKa of the compound. In kind it is physicochemical. The essentials:
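Measured by multi-wavelength UV spectroscopy across a linear pH gradient of 2–12 units.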

The nature of data set [2]: Apparent permeability of the compound in MDCK cells expressing human MDR1. Particulars: dog. In kind it is ADME, cell-based, Canis lupus familiaris. The essentials:
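Apparent permeability (Papp, […]) measured across MDR1-MDCK cell monolayers transfected with human MDR1.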

The nature of data set [3]: Lipophilicity, log P of the compound. In kind it is physicochemical. Particulars: octanol/water.
Data set [4] is described as follows: Clearance in mouse liver microsomes. It counts as ADME, Microsome. Particulars: read-out: CLH. The essentials:
(§1)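 Compounds incubated at 37 °C with human or mouse liver microsomes.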
(Microsomes from liver hold many membrane-bound enzymes, among them those of drug oxidation.)

Data set [5] in a line: Clearance in human liver microsomes. In kind it is ADME, Microsome. Particulars: read-out: CLH. The essentials:
as §1

Data set [6] is described as follows: Drug level in APP51/16 transgenic female mouse blood at 100 umol/kg, po after 4 hrs. It counts as ADME, organism-based. Particulars: whole blood, read-out: Drug uptake. The method in brief: (§2)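 APP51/16 transgenic mice received an oral suspension in water with 2% cremophor. Parent inhibitor measured 4 h post-dose in blood (nmol/mL) and brain (nmol/g).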
For data set [7], the system named is Brain. Nature of the data set: Drug level in APP51/16 transgenic female mouse brain at 100 umol/kg, po after 4 hrs. It counts as ADME, organism-based. Particulars: in vivo. The method in brief:
as §2

In data set [8] the test system is Brain. The data set is described as follows: Drug level in APP51/16 transgenic male mouse brain at 180 umol/kg, po after 4 hrs. It counts as ADME, organism-based. Particulars: in vivo. The method in brief: (§3)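 Inhibitor given orally to APP51/16 transgenic mice as a suspension in water with 2% cremophor; ritonavir (12.5 mg/kg po, 0.5 h before inhibitor) where noted. Blood concentration (nmol/mL) and brain concentration (nmol/g) determined 4 h after dosing.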

Data set [9] can be described thus: Drug level in APP51/16 transgenic male mouse blood at 180 umol/kg, po after 4 hrs. It counts as ADME, organism-based. The settings on record: whole blood, read-out: Drug uptake. The essentials: as §3
Data set [10] is described as follows: Bioavailability in mouse. Particulars: in vivo. In kind it is ADME, organism-based.
A short description of data set [11]: Clearance in mouse. In kind it is ADME, organism-based. Particulars: in vivo.
The subject of data set [12] is Brain. The data set is described as follows: Drug level in APP51/16 transgenic male mouse brain at 100 umol/kg, po after 4 hrs. In kind it is ADME, organism-based. The settings on record: in vivo. The essentials: as §3
A short description of data set [13]: Drug level in APP51/16 transgenic male mouse blood at 60 umol/kg, po after 4 hrs. The settings on record: whole blood, read-out: Drug uptake. It counts as ADME, organism-based. The method in brief:
as §3

Data set [14] deals with Brain. Nature of the data set: Drug level in APP51/16 transgenic male mouse brain at 60 umol/kg, po after 4 hrs. It counts as ADME, organism-based. The settings on record: in vivo. The method in brief: as §3
Data set [15] is described as follows: Drug level in APP51/16 transgenic male mouse blood at 100 umol/kg, po after 4 hrs. In kind it is ADME, organism-based. Particulars: whole blood, read-out: Drug uptake. The essentials: as §3

In turn, `CC(C)(C)c1cccc(CN[C@H]2CS(=O)(=O)C[C@@H](Cc3cc(F)c(N)c(OC(C(F)(F)F)C(F)(F)F)c3)[C@@H]2O)c1` had a pKa in [1] of 5.7. In addition, in [2], the Papp was found to be 4 ×10⁻⁶ cm/s. In addition, the lipophilicity (logP) in [3] is 5.1.
Turning to `[2H]C([2H])(N[C@H]1C[S@+]([O-])C[C@@H](Cc2cc(F)c(N)c(O[C@H](COC)C(F)(F)F)c2)[C@@H]1O)c1cccc(C(C)C)c1`, the values for the microsomal CLint in data set [4] and in data set [5] were 660 µL/min/mg and 600 µL/min/mg, respectively. Further, the logP in data set [3] worked out at 3.7. Besides, the concentration at 4 h in [6] was determined as 1500 nM. Besides, the Drug uptake in the data set with Brain [7] turned out to be 0.3 nmol/g.
With `COC[C@@H](Oc1cc(C[C@@H]2C[S@@+]([O-])C[C@H](N[C@H](C)c3cccc(C(C)(C)C)c3)[C@H]2O)cc(F)c1N)C(F)(F)F`, the values for the microsomal CLint in data set [4] and in data set [5] were 730 µL/min/mg and 600 µL/min/mg, respectively. For the same compound, the apparent permeability coefficient (Papp) in [2] turned out to be 17 ×10⁻⁶ cm/s. The concentration at 4 h in [6] amounted to 5400 nM. Also, the Drug uptake in the data set on Brain [7] was determined as 0.7 nmol/g.
As to `COC[C@@H](Oc1cc(C[C@@H]2C[S@@+]([O-])C[C@H](NCc3cc(C(C)(C)C)ccc3F)[C@H]2O)cc(F)c1N)C(F)(F)F`, the microsomal CLint was 580 µL/min/mg in [4] and 400 µL/min/mg in data set [5]. Besides, in [2], the apparent permeability (Papp) was 24 ×10⁻⁶ cm/s. The compound further gave a lipophilicity (logP) in data set [3] of 4.1.
Taken in the same sequence, the figures for `COC[C@@H](Oc1cc(C[C@@H]2C[S@@+]([O-])C[C@H](NCc3cccc(C(C)(C)CO)c3)[C@H]2O)cc(F)c1N)C(F)(F)F` were 210 µL/min/mg, 80 µL/min/mg, 10 ×10⁻⁶ cm/s and 3.4.
In the case of `COC[C@@H](Oc1cc(C[C@@H]2C[S@@+]([O-])C[C@H](NCc3cccc(C(C)(C)O)c3)[C@H]2O)cc(F)c1N)C(F)(F)F`, the microsomal CLint in [4] stood at 150 µL/min/mg; in [5] it was 40 µL/min/mg. Also, in data set [2], the Papp was 8 ×10⁻⁶ cm/s.
For `COC[C@@H](Oc1cc(C[C@@H]2C[S@@+]([O-])C[C@H](NCc3cccc(OC(C)C)c3)[C@H]2O)cc(F)c1N)C(F)(F)F`, the figures for the microsomal CLint in data set [4] and in [5] were 190 µL/min/mg and 280 µL/min/mg, respectively. In addition, the apparent permeability (Papp) in [2] was determined as 21 ×10⁻⁶ cm/s. The logP in [3] amounted to 3.6.
On to `COC[C@@H](Oc1cc(C[C@@H]2C[S@@+]([O-])C[C@H](NCc3cccc(OC(F)(F)F)c3)[C@H]2O)cc(F)c1N)C(F)(F)F`, for which the microsomal CLint worked out at 180 µL/min/mg in [4] and 300 µL/min/mg in data set [5]. Moreover, the Papp in [2] turned out to be 31 ×10⁻⁶ cm/s. Further, the logP in data set [3] worked out at 3.7.
Taken in the same sequence, the figures for `COC[C@@H](Oc1cc(C[C@@H]2C[S@@+]([O-])C[C@H](NCc3cnn(CC(C)(C)C)c3)[C@H]2O)cc(F)c1N)C(F)(F)F` were 380 µL/min/mg, 140 µL/min/mg, 10 ×10⁻⁶ cm/s and 2.9.
On to `COC[C@@H](Oc1cc(C[C@@H]2C[S@@+]([O-])C[C@H](NCc3cc(CC(C)(C)C)on3)[C@H]2O)cc(F)c1N)C(F)(F)F`, for which the figures for the microsomal CLint in [4] and in data set [5] were 510 µL/min/mg and 580 µL/min/mg, respectively. The compound also showed a pKa in data set [1] of 4.9. Also, the apparent permeability coefficient (Papp) in [2] was 19 ×10⁻⁶ cm/s. Besides, the logP in data set [3] came to 3.1.
With `COC[C@@H](Oc1cc(C[C@@H]2C[S@@+]([O-])C[C@H](NCc3cc(C(C)(C)C)ccn3)[C@H]2O)cc(F)c1N)C(F)(F)F`, the microsomal CLint was 400 µL/min/mg in [4] and 140 µL/min/mg in [5]. Besides, in [2], the Papp was found to be 19 ×10⁻⁶ cm/s. The lipophilicity (logP) in data set [3] came to 3.5.
For `CC(C)(C)c1cccc(CN[C@H]2C[S@+]([O-])C[C@@H](Cc3cc(F)c(N)c(OC(C(F)(F)F)C(F)(F)F)c3)[C@@H]2O)c1`, the Drug uptake in the data set on Brain [8] is 0.8 nmol/g. In data set [1], this compound had a pKa of 6.7. For the same compound, the concentration at 4 h in [9] was determined as 900 nM. Further, the apparent permeability coefficient (Papp) in data set [2] is 18 ×10⁻⁶ cm/s. Further, the logP in data set [3] worked out at 5.2. The bioavailability in data set [10] was found to be 14%. Further, the clearance in [11] was found to be 129 mL/min/kg.
As to `CC(C)(C)c1cccc(CN[C@H]2C[S@@+]([O-])C[C@@H](Cc3cc(F)c(N)c(OC(C(F)(F)F)C(F)(F)F)c3)[C@@H]2O)c1`, the Papp in data set [2] came out at 11 ×10⁻⁶ cm/s. The lipophilicity (logP) in data set [3] came to 4.9.
As to `COc1cc(C[C@@H]2C[S@@+]([O-])C[C@H](NCc3cccc(C(C)(C)C)c3)[C@H]2O)cc(F)c1N`, in data set [2], the Papp stood at 22 ×10⁻⁶ cm/s. The compound further displayed a log partition coefficient (logP) in [3] of 3.5.
For the compound `CC(C)(C)c1cccc(CN[C@H]2C[S@+]([O-])C[C@@H](Cc3cc(F)c(N)c(OCC(F)(F)F)c3)[C@@H]2O)c1`, the Drug uptake with Brain [8] was determined as 1.3 nmol/g; with Brain [12], 0.7 nmol/g; in the data set on Brain [14], 0.4 nmol/g. Besides, the results for the concentration at 4 h in [9], in data set [13] and in data set [15] were 6100 nM, 800 nM and 2600 nM, respectively. Besides, in data set [2], the Papp was 19 ×10⁻⁶ cm/s. Also, the logP in data set [3] was 4.3.
As for `COC[C@@H](Oc1cc(C[C@@H]2C[S@@+]([O-])C[C@H](NCc3cccc(C(C)(C)C)c3)[C@H]2O)cc(F)c1N)C(F)(F)F`, the microsomal CLint in data set [4] worked out at 480 µL/min/mg; in data set [5], 500 µL/min/mg. Moreover, the Drug uptake in the data set with Brain [8] was 0.7 nmol/g; in the data set with Brain [12] it was 0.2 nmol/g; in the data set on Brain [14], 0.1 nmol/g. In addition, the concentration at 4 h was determined as 3800 nM in data set [9], 300 nM in data set [13] and 1000 nM in data set [15]. Further, the Papp in data set [2] amounted to 18 ×10⁻⁶ cm/s. The same compound had a logP in data set [3] of 3.9.
Take `CC(C)(C)c1cccc(CN[C@H]2C[S@+]([O-])C[C@@H](Cc3cc(F)c(N)c(O[C@H](CO)C(F)(F)F)c3)[C@@H]2O)c1`: the apparent permeability coefficient (Papp) in data set [2] was 16 ×10⁻⁶ cm/s. In [3], this compound registered a logP of 3.7.
As for `CC(C)(C)c1cccc(CN[C@H]2C[S@+]([O-])C[C@@H](Cc3cc(O)c(N)c(F)c3)[C@@H]2O)c1`, the apparent permeability (Papp) in data set [2] came to 9 ×10⁻⁶ cm/s.
`COC[C@@H](Oc1cc(C[C@@H]2C[S+]([O-])C[C@H](N)[C@H]2O)cc(F)c1N)C(F)(F)F` (stereo not given in full): the microsomal CLint in [4] worked out at 180 µL/min/mg; in data set [5], 190 µL/min/mg.
As for `[2H]C([2H])(N[C@H]1C[S@+]([O-])C[C@@H](Cc2cc(F)c(N)c(O[C@H](COC)C(F)(F)F)c2)[C@@H]1O)c1cccc(C(C)(C)C)c1`, the microsomal CLint in [4] is 530 µL/min/mg; in data set [5], 600 µL/min/mg. Further, in data set [2], the Papp was determined as 19 ×10⁻⁶ cm/s. For the same compound, the concentration at 4 h in data set [13] is 400 nM. This compound showed a Drug uptake in the data set with Brain [14] of 0.1 nmol/g.
Consider `COC[C@@H](Oc1cc(C[C@@H]2C[S@@+]([O-])C[C@H](NCc3cccc(C(C)C)c3)[C@H]2O)cc(F)c1N)C(F)(F)F`, for which the microsomal CLint in [4] is 550 µL/min/mg; in data set [5], 690 µL/min/mg. The Papp in data set [2] came to 20 ×10⁻⁶ cm/s. The compound also had a log partition coefficient (logP) in data set [3] of 3.7. Besides, the concentration at 4 h in [6] came to 1600 nM. In the data set on Brain [7], this compound showed a Drug uptake of 0.2 nmol/g.

In general, pKa refers to the negative logarithm of the acid dissociation constant. Low readings indicate a stronger acid or weaker base, high ones a weaker acid or stronger base. Usually Papp stands for the rate of passage across a membrane or cell layer, normalised by area and donor concentration. What is called logP is a log measure of how a compound divides between an organic and an aqueous phase. A higher logP goes with a more lipophilic compound. A word on the bioavailability: it is dose-corrected exposure relative to a reference, in per cent. High values mean much systemic uptake, low ones little systemic uptake. As a reminder, the clearance is a measure of how efficiently the substance is removed, as volume per time.
